Where a SMILES comes first, the peptide text is derived from it. [ ]: non-standard residue; d: D form. The star is where a group is joined. X1 = O=C(O)CN1CCN(CC(=O)O)CCN(CC(=O)NCCN2C(=O)CC(*)C2=O)CCN(CC(=O)O)CC1
Assays:
[1] = Biodistribution of ^68Ga-DOTA-RGD in MGC-803 tumor-bearing mice; format: in vivo; details: BALB/c nude, mouse, tumor (MGC-803 xenograft), iv, 10 MBq, total radioactivity
Procedure, shortened: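 Female BALB/c nude mice (4–5 weeks, SPF) bearing s.c. right-shoulder xenografts of 5 × 10^6 MGC-803 cells in PBS; cells grown in DMEM/10% FBS, 37 °C, 5% CO2. Injected 10 MBq radiotracer (740 MBq/μmol), killed at 60 and 180 min. Blocking by co-injection of excess unlabelled thiol peptide (50 mg/kg), 180 min. Ten tissues weighed and gamma-counted, expressed as %ID/g; n = 3.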

inflamed tissue = experiment: Biodistribution of ^68Ga-DOTA-BSA in the turpentine oil inflammation model; format: in vivo, mice; details: 5–10 MBq, mean ± SD, n = 3
Procedure, shortened: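 Inflammation induced by s.c. injection of 30 μL turpentine oil into the right thigh of female mice (4–5 weeks old). Radiolabelled albumin tracer (5–10 MBq; 130 MBq/μmol) injected. Mice killed under anaesthesia at 30 and 60 min post-injection. Inflamed tissue and organs collected, weighed, gamma-counted, and expressed as %ID/g. n = 3, mean ± SD.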

Compound | tissue uptake at 1 h [1] | tissue uptake at 3 h [1] | uptake in inflammatory tissues (inflamed tissue; 0.5 h after injection) | uptake in inflammatory tissues (inflamed tissue; 1 h after injection)
N=C(N)NCCC[C@@H]1NC(=O)[C@H](CSC2CC(=O)N(CCNC(=O)CN3CCN(CC(=O)O)CCN(CC(=O)O)CCN(CC(=O)O)CC3)C2=O)NC(=O)[C@H](CCCCN)NC(=O)[C@@H](Cc2ccc(O)cc2)NC(=O)[C@H](CC(=O)O)NC(=O)CNC1=O (stereo partly shown) [^68Ga-DOTA-RGD, metal not drawn] (cyclo(RGD[dY]KC(X1))) | 4.31 ± 0.93 %ID/g | 8.3 ± 0.92 %ID/g | – | –
^68Ga-DOTA-BSA: ^68Ga-labeled DOTA-Mal conjugated to DTT-treated bovine serum albumin (HS-BSA) | – | – | 4.32 ± 1.10 % ID/g | 6.50 ± 0.40 % ID/g
